In ChEMBL document CHEMBL2390917, “Synthesis and biological evaluation of 2-(5-methyl-4-phenyl-2-oxopyrrolidin-1-yl)-acetamide stereoisomers as novel positive allosteric modulators of sigma-1 receptor” (Bioorg Med Chem, 2013):
pIC50: −log10 of the molar value. Activity calls are given as the source filed them. The rule behind the calls is not given here.

Assays:
[1] = biological target: Sodium-dependent serotonin transporter (Homo sapiens) (UniProt P31645); test: Binding affinity to human serotonin 5-HT transporter at 10 uM by radioligand displacement assay relative to control
Sequence of Sodium-dependent serotonin transporter (Homo sapiens) (P31645 whole entry, looked up): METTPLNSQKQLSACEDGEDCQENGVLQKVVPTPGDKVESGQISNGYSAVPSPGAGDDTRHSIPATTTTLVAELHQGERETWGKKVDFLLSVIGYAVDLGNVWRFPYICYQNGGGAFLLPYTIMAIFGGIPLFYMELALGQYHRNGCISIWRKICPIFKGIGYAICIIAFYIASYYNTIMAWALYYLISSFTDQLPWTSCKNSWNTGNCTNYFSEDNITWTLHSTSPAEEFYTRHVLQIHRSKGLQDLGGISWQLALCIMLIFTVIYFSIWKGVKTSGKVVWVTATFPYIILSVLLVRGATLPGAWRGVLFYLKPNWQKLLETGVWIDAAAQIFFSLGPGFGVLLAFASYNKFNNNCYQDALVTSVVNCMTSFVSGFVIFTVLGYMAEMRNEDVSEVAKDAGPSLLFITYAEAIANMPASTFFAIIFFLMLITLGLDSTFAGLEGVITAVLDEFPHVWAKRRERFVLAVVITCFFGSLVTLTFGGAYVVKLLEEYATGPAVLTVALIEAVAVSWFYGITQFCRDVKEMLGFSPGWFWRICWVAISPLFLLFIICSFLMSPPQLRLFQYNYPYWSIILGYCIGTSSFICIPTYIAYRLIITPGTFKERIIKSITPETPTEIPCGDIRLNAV

[2] = biological target: 5-hydroxytryptamine receptor 6 (Homo sapiens) (UniProt P50406); test: Binding affinity to human 5-HT6 receptor at 10 uM by radioligand displacement assay relative to control
Sequence of 5-hydroxytryptamine receptor 6 (Homo sapiens) (P50406 whole entry): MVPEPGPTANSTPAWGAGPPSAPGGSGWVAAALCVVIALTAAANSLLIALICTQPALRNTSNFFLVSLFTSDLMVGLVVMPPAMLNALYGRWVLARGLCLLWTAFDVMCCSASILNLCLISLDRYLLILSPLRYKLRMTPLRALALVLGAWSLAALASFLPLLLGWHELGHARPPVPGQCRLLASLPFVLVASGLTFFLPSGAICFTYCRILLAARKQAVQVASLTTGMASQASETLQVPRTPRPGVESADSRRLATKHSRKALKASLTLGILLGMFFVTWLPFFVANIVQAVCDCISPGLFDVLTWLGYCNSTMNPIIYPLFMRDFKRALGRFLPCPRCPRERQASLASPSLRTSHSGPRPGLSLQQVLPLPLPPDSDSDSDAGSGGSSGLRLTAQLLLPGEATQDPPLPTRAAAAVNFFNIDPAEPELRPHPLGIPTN

[3] = biological target: Sodium-dependent dopamine transporter (Homo sapiens) (UniProt Q01959); test: Binding affinity to human dopamine transporter at 10 uM by radioligand displacement assay relative to control
Sequence of Sodium-dependent dopamine transporter (Homo sapiens) (Q01959 whole entry): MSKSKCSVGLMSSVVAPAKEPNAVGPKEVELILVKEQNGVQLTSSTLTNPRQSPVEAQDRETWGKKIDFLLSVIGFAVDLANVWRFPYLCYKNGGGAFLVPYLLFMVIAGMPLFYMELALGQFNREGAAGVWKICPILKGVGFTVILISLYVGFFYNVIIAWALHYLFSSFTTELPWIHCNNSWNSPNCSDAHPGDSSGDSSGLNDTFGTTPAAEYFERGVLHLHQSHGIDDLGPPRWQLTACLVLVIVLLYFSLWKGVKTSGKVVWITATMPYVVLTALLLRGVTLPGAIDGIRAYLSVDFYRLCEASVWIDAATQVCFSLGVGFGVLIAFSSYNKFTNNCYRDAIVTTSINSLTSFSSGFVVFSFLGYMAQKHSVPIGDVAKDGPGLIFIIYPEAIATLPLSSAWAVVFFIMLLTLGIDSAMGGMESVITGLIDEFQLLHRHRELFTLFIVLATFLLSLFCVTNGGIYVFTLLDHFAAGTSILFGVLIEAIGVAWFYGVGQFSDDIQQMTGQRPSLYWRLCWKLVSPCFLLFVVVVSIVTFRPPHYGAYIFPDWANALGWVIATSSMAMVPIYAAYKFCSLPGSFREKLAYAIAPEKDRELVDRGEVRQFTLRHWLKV

[4] = biological target: Endothelin receptor type B (Homo sapiens) (UniProt P24530); test: Binding affinity to human ETB receptor at 10 uM by radioligand displacement assay relative to control
Sequence of Endothelin receptor type B (Homo sapiens) (P24530 whole entry): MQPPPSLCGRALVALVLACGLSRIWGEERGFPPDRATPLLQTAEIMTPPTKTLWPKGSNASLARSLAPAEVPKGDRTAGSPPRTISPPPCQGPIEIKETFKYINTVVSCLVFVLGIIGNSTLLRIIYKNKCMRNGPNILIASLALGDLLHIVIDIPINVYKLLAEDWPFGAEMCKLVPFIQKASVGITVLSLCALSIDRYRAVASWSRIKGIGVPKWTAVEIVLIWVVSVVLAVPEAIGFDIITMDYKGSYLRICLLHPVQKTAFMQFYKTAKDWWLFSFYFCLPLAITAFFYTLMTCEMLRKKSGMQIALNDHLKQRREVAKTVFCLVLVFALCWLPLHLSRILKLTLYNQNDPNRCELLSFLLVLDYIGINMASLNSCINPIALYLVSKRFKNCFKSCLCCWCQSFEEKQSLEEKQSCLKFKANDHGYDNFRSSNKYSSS

[5] = biological target: Adrenergic receptor alpha-1 (Homo sapiens) (UniProt P35348+P25100+P35368); test: Binding affinity to human adrenergic alpha1 receptor at 10 uM by radioligand displacement assay relative to control
Homo sapiens [6] = species on record: Homo sapiens; test: Binding affinity to peripheral-type BZD receptor (unknown origin) at 10 uM by radioligand displacement assay relative to control
Mus musculus [7] = test: Toxicity in ICR mouse assessed as effect on locomotor activity measured moved distance per 4 mins at 1 mg/kg, ip after 120 mins by open field test (reference value: 578 126 cm); assay type: organism-based; parameters: dose 1 mg/kg, route intraperitoneal; conditions: in vivo
Mus musculus [8] = test: Cognitive enhancing effect in ICR mouse assessed as increase in retention latency at 10 mg/kg, ip administered 60 mins prior to testing measured after 24 hrs by passive avoidance test relative to control; assay type: functional; conditions: route intraperitoneal
[9] = biological target: Adrenergic receptor alpha-2 (Homo sapiens) (UniProt P08913+P18825+P18089); test: Binding affinity to human adrenergic alpha2 receptor at 10 uM by radioligand displacement assay relative to control
[10] = biological target: 5-hydroxytryptamine receptor 7 (Homo sapiens) (UniProt P34969); test: Binding affinity to human 5-HT7 receptor at 10 uM by radioligand displacement assay relative to control
Sequence of 5-hydroxytryptamine receptor 7 (Homo sapiens) (P34969 whole entry): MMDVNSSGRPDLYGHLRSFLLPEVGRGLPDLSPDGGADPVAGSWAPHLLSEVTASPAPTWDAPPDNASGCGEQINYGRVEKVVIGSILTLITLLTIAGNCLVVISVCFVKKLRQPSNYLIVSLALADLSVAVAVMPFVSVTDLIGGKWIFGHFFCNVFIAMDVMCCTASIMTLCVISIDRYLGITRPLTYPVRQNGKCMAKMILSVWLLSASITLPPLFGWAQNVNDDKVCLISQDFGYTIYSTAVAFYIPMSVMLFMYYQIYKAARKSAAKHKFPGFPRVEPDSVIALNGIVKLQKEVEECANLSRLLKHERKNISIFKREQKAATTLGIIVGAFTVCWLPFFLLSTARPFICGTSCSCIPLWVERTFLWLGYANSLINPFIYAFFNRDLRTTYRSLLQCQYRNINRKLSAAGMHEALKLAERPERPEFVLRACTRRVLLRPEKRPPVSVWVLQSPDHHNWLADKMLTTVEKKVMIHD

Homo sapiens [11] = species on record: Homo sapiens; test: Binding affinity to bombesin receptor (unknown origin) at 10 uM by radioligand displacement assay relative to control
[12] = biological target: Sigma non-opioid intracellular receptor 1 (Rattus norvegicus) (UniProt Q9R0C9); test: Positive allosteric modulation of Wistar rat sigma 1 receptor assessed as potentiation of PRE-084 effect on electrically-stimulated vas deferens contraction at 10 uM preincubated for 10 mins followed by PRE-084 addition
Sequence of Sigma non-opioid intracellular receptor 1 (Rattus norvegicus) (Q9R0C9 whole entry): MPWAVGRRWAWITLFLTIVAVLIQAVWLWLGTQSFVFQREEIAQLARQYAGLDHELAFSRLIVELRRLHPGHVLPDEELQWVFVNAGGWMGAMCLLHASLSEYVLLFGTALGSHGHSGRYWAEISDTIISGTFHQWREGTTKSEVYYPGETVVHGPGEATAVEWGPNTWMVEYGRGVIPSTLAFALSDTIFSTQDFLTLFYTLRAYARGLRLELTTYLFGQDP
Summary of the method: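 Isolated rat vas deferens, proximal ~15 mm segments, in K-H buffer at 32 °C gassed […], with 1.0 g passive tension and a 60 min adaptation. Field-stimulated at 0.1 Hz, 1 ms, 50 V. Cumulative PRE-084 (1–100 µM) was given, then washout and a 30 min rest. Test compound 10 µM was added for 10 min before cumulative PRE-084. Response is % increase over baseline amplitude; n=6, mean ± SEM, paired t-test.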

Mus musculus [13] = test: Toxicity in ICR mouse assessed as effect on locomotor activity measured moved distance per 4 mins at 100 mg/kg, ip after 120 mins by open field test (reference value: 578 126 cm); assay type: organism-based; parameters: dose 100 mg/kg, route intraperitoneal; conditions: in vivo
[14] = biological target: Histamine H1 receptor (Homo sapiens) (UniProt P35367); test: Binding affinity to human histamine H1 receptor at 10 uM by radioligand displacement assay relative to control
Sequence of Histamine H1 receptor (Homo sapiens) (P35367 whole entry): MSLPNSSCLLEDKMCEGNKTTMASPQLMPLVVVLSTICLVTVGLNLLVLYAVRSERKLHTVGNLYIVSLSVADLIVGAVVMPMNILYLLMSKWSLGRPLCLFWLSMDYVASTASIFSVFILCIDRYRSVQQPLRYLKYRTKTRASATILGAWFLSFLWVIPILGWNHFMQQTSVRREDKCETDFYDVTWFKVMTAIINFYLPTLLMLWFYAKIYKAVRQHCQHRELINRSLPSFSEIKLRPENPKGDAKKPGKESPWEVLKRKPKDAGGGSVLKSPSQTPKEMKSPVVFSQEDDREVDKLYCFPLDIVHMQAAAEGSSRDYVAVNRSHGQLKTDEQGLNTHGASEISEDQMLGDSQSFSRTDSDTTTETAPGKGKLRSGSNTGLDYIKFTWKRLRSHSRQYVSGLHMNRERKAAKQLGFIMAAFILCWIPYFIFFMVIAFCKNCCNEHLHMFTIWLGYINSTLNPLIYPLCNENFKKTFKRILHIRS

[15] = biological target: Somatostatin receptor type 1 (Homo sapiens) (UniProt P30872); test: Binding affinity to Somatostatin receptor type 1 (unknown origin) at 10 uM by radioligand displacement assay relative to control
Sequence of Somatostatin receptor type 1 (Homo sapiens) (P30872 whole entry): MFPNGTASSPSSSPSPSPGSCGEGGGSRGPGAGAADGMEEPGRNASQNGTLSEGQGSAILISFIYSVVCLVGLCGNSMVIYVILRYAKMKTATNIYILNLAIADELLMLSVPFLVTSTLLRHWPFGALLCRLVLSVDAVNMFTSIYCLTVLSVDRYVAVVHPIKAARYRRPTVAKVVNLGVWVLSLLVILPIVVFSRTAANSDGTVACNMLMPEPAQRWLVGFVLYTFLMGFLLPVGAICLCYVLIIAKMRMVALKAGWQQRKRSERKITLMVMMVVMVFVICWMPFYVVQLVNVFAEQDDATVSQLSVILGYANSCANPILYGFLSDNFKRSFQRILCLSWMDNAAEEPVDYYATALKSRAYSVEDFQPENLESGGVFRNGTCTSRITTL

[16] = biological target: Sigma non-opioid intracellular receptor 1 (Homo sapiens, UniProt Q99720); test: Displacement of [3H]1,3-di(2-tolyl)guanidine from sigma 1 receptor in human Jurkat cells; assay type: cell-based
Sequence of Sigma non-opioid intracellular receptor 1 (Q99720 whole entry): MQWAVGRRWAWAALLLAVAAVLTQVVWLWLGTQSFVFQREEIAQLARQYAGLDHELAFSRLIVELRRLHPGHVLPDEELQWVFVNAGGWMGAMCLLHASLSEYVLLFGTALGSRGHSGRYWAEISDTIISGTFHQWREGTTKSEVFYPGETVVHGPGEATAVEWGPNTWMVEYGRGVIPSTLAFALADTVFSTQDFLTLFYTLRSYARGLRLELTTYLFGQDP

Mus musculus [17] = test: Toxicity in ICR mouse assessed as effect on locomotor activity measured moved distance per 4 mins at 100 mg/kg, ip after 180 mins by open field test (reference value: 436 125 cm); assay type: organism-based; parameters: dose 100 mg/kg, route intraperitoneal; conditions: in vivo
[18] = biological target: 5-hydroxytryptamine receptor 1B (Homo sapiens) (UniProt P28222); test: Binding affinity to 5-HT1B receptor (unknown origin) at 10 uM by radioligand displacement assay relative to control
Sequence of 5-hydroxytryptamine receptor 1B (Homo sapiens) (P28222 whole entry): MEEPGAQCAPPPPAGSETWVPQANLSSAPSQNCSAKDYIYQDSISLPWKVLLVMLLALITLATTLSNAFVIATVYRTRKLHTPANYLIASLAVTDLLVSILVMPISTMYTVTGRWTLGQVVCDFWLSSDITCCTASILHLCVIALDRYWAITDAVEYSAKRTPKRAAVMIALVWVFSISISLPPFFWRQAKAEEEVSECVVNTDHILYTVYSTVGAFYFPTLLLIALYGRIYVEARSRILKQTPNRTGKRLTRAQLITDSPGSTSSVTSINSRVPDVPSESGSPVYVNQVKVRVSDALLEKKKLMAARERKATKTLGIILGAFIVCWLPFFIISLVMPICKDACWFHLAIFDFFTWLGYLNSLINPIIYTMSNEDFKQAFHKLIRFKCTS

Mus musculus [19] = test: Toxicity in ICR mouse assessed as effect on locomotor activity measured moved distance per 4 mins at 10 mg/kg, ip after 240 mins by open field test (reference value: 398 70 cm); assay type: organism-based; parameters: dose 10 mg/kg, route intraperitoneal; conditions: in vivo
[20] = biological target: D(1A) dopamine receptor (Homo sapiens) (UniProt P21728); test: Binding affinity to human dopamine D1 receptor at 10 uM by radioligand displacement assay relative to control
Sequence of D(1A) dopamine receptor (Homo sapiens) (P21728 whole entry): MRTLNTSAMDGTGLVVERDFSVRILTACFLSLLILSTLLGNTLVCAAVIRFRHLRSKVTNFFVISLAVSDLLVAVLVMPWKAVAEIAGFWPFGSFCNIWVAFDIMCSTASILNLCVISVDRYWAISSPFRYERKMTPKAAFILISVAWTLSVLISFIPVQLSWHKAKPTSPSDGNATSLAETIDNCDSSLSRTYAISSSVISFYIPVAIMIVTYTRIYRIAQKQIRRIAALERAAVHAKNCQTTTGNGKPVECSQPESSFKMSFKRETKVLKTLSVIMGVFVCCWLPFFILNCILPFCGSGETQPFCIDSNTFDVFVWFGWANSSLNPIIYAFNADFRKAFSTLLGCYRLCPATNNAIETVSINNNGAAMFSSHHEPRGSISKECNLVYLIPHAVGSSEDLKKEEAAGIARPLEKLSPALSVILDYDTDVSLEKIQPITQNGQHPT

Mus musculus [21] = test: Cognitive enhancing effect in ICR mouse assessed as increase in retention latency at 1 mg/kg, ip administered 60 mins prior to testing measured after 24 hrs by passive avoidance test relative to control; assay type: functional; conditions: route intraperitoneal
Mus musculus [22] = test: Antiamnesic activity in ICR mouse scopolamine-induced memory impairment model assessed as increase in retention latency at 5 mg/kg, ip administered 60 mins prior to scopolamine challenge measured after 40 mins by passive avoidance test in presence of sigma-1 receptor anatagonist NE-100; assay type: functional, organism-based; parameters: dose 5 mg/kg

## C[C@H]1[C@@H](c2ccccc2)CC(=O)N1CC(N)=O
[1]
  inhibition: 5%
[2]
  inhibition: -10%
[3]
  inhibition: 4%
[4]
  inhibition: 2%
[5]
  inhibition: -5%
Homo sapiens [6]
  inhibition: 3%
Mus musculus [7]
  Activity: 688 cm
Mus musculus [8]
  Activity: 211%
[9]
  inhibition: -2%
[10]
  inhibition: -4%
Homo sapiens [11]
  inhibition: -5%
[12]
  Activity: Active
Mus musculus [13]
  Activity: 470 cm
[14]
  inhibition: -7%
[15]
  inhibition: -5%
[16]
  pIC50: 7.37
Mus musculus [17]
  Activity: 450 cm
[18]
  inhibition: 0%
Mus musculus [19]
  Activity: 359 cm
[20]
  inhibition: -6%
Mus musculus [21]
  Activity: 194%
Mus musculus [22]
  Activity: inactive
